T cruzi intra – inhibitors of intracellular Trypanosoma cruzi | intracellular Trypanosoma cruzi in host cells, plate reader | activity score (inhibition), % at 5.01 µM | actives 4.9% (n = 22,000); in the data active means activity score above about 55%; inconclusive means no clear call, values can overlap the other calls;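 further: parasites and compound incubated about four days before reading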
INS-1E rescue – rescue of cytokine-induced death in INS-1E beta cells | protection from cytokine-induced ATP loss, % at 10 µM | INS-1E cytokine-induced death, ATP luminescence, 48 h; normalised: neutral wells 0, positive control 100 | actives 0.1% (n = 20,000);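 active means mean replicate protection from cytokine-induced ATP loss at least 50% and at least 75% of replicates each reaching 50%; inconclusive means meets only one of the two criteria, mean or replicate share; inactive means fails both the mean and replicate share criteria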
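Assay system: INS-1E rat insulinoma cells. Amount: 8000 cells per well. Medium: phenol-red-free RPMI with 5% fetal bovine serum. Reagent: IL-1β, TNF-α and IFN-γ cytokine mix. Doses: one compound concentration, pin transfer. Schedule: 48 h co-treatment, 10 min post-lysis read. Detection: CellTiter-Glo luminescence measuring cellular ATP.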
A1 apoptosis 2 – blocks A1, raising caspase activity. MEF A1-2A-BIM cells, caspase-Glo luminescence, 3 h; percent of clofoctol response, DMSO zero. 24,000 tested, under 10 active. caspase activation, % (test concentration not listed). AID 2465; in the data active means caspase activation above about 5.9%; inconclusive means no clear call, values can overlap the other calls; inactive means below about 2.2%
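Evaluation: Caspase-3/7 activity from luminescence increase | Assay system: A1-2A-BIM mouse embryonic fibroblasts | Quantity: 2500 MEF cells/well | Medium: RPMI-1640 plus 10% FBS | Detection: Caspase-Glo 3/7 luminescence, 1 h at room temperature | Dosing: 50 nL compound per well, pinned | Timing: Cells settled overnight, compound exposure 3 h at 37 °C, 5% CO2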
Hits are given with their value; n = inactive; u = inconclusive; x = no result shown. Many of the other results were omitted from the sample, so hits are more common in it than they were.

SMILES	T cruzi intra	INS-1E rescue	A1 apoptosis 2
C[C@H]1CN([C@@H](C)CO)C(=O)c2cc(NS(=O)(=O)c3ccccc3)ccc2O[C@@H]1CN(C)Cc1ccc(-c2ccccc2)cc1	67	n	n
O=C(N/N=C/c1cc(I)cc(I)c1O)c1ccccn1	91.4	n	n
C[C@H]1CN([C@@H](C)CO)C(=O)Cc2cc(NS(=O)(=O)c3ccc(F)cc3)ccc2O[C@H]1CN(C)Cc1ccc(Oc2ccccc2)cc1	n	n	x
C[C@H](CO)N1C[C@H](C)[C@@H](CN(C)Cc2ccc(Oc3ccccc3)cc2)Oc2c(NC(=O)Nc3ccc(F)cc3)cccc2C1=O	59.5	n	n
O=C(NCCN1CCOCC1)[C@@]1(Cc2ccccc2)N=C(c2ccc(OCCCO)cc2)O[C@H]1c1ccccc1	x	x	n
NC(=O)[C@@H]1[C@H]2C(=O)O[C@H](c3ccccc3)[C@H](c3ccccc3)N2[C@H](c2ccccc2OCCO)[C@@]12C(=O)Nc1ccc(C#CC3=CCCCC3)cc12	x	x	n
C[C@@H]1CN([C@@H](C)CO)C(=O)c2cccc(NS(=O)(=O)c3ccc(Cl)cc3)c2O[C@H]1CN(C)Cc1ccc(C(=O)Nc2ccccc2N)cc1	56	n	n
C[C@H](CO)N1C[C@H](C)[C@H](CN(C)C(=O)NC2CCCCC2)Oc2c(NS(=O)(=O)c3ccc(F)cc3)cccc2C1=O	59	n	n
O=C(NO)c1cccc(C(=O)N/N=C/c2ccc[nH]2)c1	n	n	x
C[C@H](CO)N1C[C@H](C)[C@H](CN(C)C(=O)Nc2cccc3ccccc23)Oc2ncc(-c3cccc(F)c3)cc2C1=O	n	x	n
COc1ccc(C#Cc2ccc3c(c2)[C@]2(C(=O)N3)[C@H](C(=O)O)[C@H]3C(=O)O[C@H](c4ccccc4)[C@H](c4ccccc4)N3[C@@H]2c2ccccc2OCCO)cc1	x	x	n
Cc1noc(C)c1S(=O)(=O)Nc1ccc2c(c1)CC(=O)N([C@@H](C)CO)C[C@H](C)[C@H](CN(C)Cc1ccc(Oc3ccccc3)cc1)O2	n	n	n
C[C@H]1CN([C@@H](C)CO)C(=O)c2cccc(N(C)C)c2O[C@H]1CN(C)Cc1ccc(C(=O)Nc2ccccc2N)cc1	58.8	n	n
COc1ccc(NC(=O)Nc2ccc3c(c2)CC(=O)N([C@H](C)CO)C[C@H](C)[C@@H](CN(C)Cc2ccc(C(F)(F)F)cc2)O3)cc1	x	x	n
C[C@H]1CN([C@@H](C)CO)C(=O)Cc2cc(NS(=O)(=O)c3ccc(Cl)cc3)ccc2O[C@H]1CN(C)Cc1ccc(Oc2ccccc2)cc1	n	n	n
O=C1O[C@@H](c2ccccc2)[C@@H](c2ccccc2)N2[C@@H](c3ccccc3OCCO)[C@]3(C(=O)Nc4ccc(C#CCCO)cc43)[C@@H](C(=O)NC[C@H](O)c3ccccc3)[C@H]12	x	x	n
C[C@H](CO)N1C[C@H](C)[C@H](CN(C)Cc2ccc(F)cc2)Oc2ncc(-c3cc4ccccc4o3)cc2C1=O	78	x	n
[N-]=[N+]=Nc1ccc(C[C@H]2C(=O)O[C@@H](Cc3ccccc3)[C@H]3C=C(/C=C/C4CC4)CN32)cc1	x	x	n
C[C@@H]1CCCCO[C@H](CN(C)Cc2ccc(C(F)(F)F)cc2)[C@@H](C)CN([C@H](C)CO)C(=O)c2cc(NS(=O)(=O)c3cccs3)ccc2O1	n	n	x
C[C@H]1CN([C@@H](C)CO)C(=O)c2cccc(NC(=O)Nc3ccc(C(F)(F)F)cc3)c2O[C@H]1CN(C)C(=O)Nc1ccccc1	n	n	n
C[C@@H]1CN([C@H](C)CO)C(=O)c2cccc(NC(=O)Nc3cccc4ccccc34)c2O[C@H]1CN(C)C(=O)Nc1ccc(C(F)(F)F)cc1	n	n	n
C[C@@H]1CN([C@@H](C)CO)C(=O)Cc2cc(NC(=O)Nc3ccc(C(F)(F)F)cc3)ccc2O[C@@H]1CN(C)C(=O)Nc1ccc(C(F)(F)F)cc1	76.1	n	n
O=C(N/N=C\c1ccc2ccccc2n1)c1ccccn1	n	n	n
Cc1noc(C)c1S(=O)(=O)Nc1ccc2c(c1)C(=O)N([C@@H](C)CO)C[C@H](C)[C@H](CN(C)C)OCCCC[C@@H](C)O2	x	x	n
Cc1ccc(S(=O)(=O)N[C@H](C(=O)NCCn2cc(CN3C(=O)COC[C@H]3c3ccccc3)nn2)C(C)C)cc1	x	x	n
C[C@H](CO)N1C[C@H](C)[C@H](CN(C)Cc2ccc(Oc3ccccc3)cc2)Oc2c(NC(=O)Nc3ccc4c(c3)OCO4)cccc2C1=O	78	n	n
C[C@H](CO)N1C[C@H](C)[C@H](CN(C)Cc2ccc(-c3ccccc3)cc2)Oc2c(NS(=O)(=O)c3ccc(F)cc3)cccc2C1=O	58	n	n
O=C(CCCCCC(=O)N/N=C/c1cc(O)ccc1[N+](=O)[O-])NO	n	n	n

Screens: PubChem BioAssay, Broad Institute
